Compound activity (PubChem BioAssay)
NS3 helicase inh: inhibitors of HCV NS3 helicase, primary screen, biochemical, Cy5 molecular beacon fluorescence; hit rate 0.56% among 290,000; NS3 helicase DNA unwinding; Hepatitis C virus NS3 helicase; inhibition, % at 10.9 µM;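 active = inhibition above the mean of all tested compounds plus 3 SD, set per campaign, cut at about 35% in these data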
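Control set: DMSO versus 110 µM thioflavine S; Material: NS3 helicase fragment of HCV; Measured by: Cy5 fluorescence at 0 and 60 min, beacon hairpin quenching; Read-out basis: percent inhibition from t60/t0 fluorescence ratio; Times: reaction time 60 min, 25 °C; Repeats: single replicate; Compound dosing: single dose, 10.9 µM nominal final, DMSO 0.8% final.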
core dimer inh: inhibitors of HCV core protein dimerization, primary screen, biochemical, TR-FRET, high-throughput | TR-FRET GST/Flag-core106 dimerization, 1536-well | inhibition, % at 5 µM | hit rate 0.33% among 300,000 | AID 1899, 2009;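 active = inhibition above the mean of all tested compounds plus 3 SD, set per screening campaign, cut at about 45% in these data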
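System – GST-tagged and Flag-tagged HCV core protein residues 1-106 · Repeats – one well for each compound · Technique – TR-FRET 671 and 617 nm emission · Doses – one concentration, 5 µM, in 0.5% DMSO · Times – 4 h, 22.5 °C incubation · Also added – Eu donor and XL665 acceptor anti-tag antibodies · Measure – percent inhibition of core106 dimerization signal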
MEX-5 binding: MEX-5 zinc finger RNA-binding disruptors – biochemical, C. elegans, fluorescence polarization, MLPCN library, primary screen | MEX-5/FITC-TCR2 RNA binding; stronger effect = lower value | activity score (negative = inhibition of binding), % at 10 µM | hit rate 0.38% among 300,000 | AID 1832, 2009;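 active = inhibition past about -25% in most replicates, and total fluorescence under double the plate's negative control median, limit read from the data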
Target sequence (Q9XUB2 whole entry, looked up): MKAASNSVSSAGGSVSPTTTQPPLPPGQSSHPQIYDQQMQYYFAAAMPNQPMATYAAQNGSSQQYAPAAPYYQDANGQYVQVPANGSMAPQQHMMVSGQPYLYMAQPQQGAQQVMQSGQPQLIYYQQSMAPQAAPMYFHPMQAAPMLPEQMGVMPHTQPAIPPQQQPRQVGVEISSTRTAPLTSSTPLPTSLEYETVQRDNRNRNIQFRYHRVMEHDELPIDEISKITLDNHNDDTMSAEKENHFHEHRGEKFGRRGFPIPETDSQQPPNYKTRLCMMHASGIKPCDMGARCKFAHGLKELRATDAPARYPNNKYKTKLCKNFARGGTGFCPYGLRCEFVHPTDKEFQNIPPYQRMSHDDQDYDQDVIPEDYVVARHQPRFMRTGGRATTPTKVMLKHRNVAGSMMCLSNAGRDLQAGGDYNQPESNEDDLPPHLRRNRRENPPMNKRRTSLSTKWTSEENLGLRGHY
EBV gp42 block: Epstein-Barr virus gp42 inhibitors, primary screen, biochemical, uHTS, fluorescence polarization; Fluorescence polarization binding assay, mP read-out; hit rate 0.42% among 220,000; Glycoprotein 42 (Epstein-Barr virus (strain AG876)), Q1HVG2; inhibition, % (tested at 21.74 µM); in the data active = inhibition above about 50%
EBNA-1 inh: EBNA-1 DNA-binding inhibitors, primary screen, biochemical, fluorescence polarization; inhibition, % at 14.8 µM; hit rate 0.34% among 300,000; AID 1950, 2009; in the data active = inhibition above about 28%
ZTA DNA inh: counter-screen for EBNA-1 inhibitors: inhibitors of Epstein-Barr virus ZTA; ZTA-DNA binding, fluorescence polarization; inhibition, % at 11 µM; hit rate 0.15% among 320,000; in the data active = inhibition above about 33%
Numbers stand for hits; - = inactive; . = not tested or not shown. Sampled rows, rich in hits. Any-hit rate of the full collection: about 1.7%.

SMILES	NS3 helicase inh	core dimer inh	MEX-5 binding	EBV gp42 block	EBNA-1 inh	ZTA DNA inh
O=C(N/N=C/c1ccc([N+](=O)[O-])o1)c1cn(-c2ccccc2)nc1-c1ccc(Cl)cc1	-	46	-	-	-	-
COc1ccc(COC(=O)c2ccc(S(=O)(=O)N3CCCCC3)cc2)cc1OC	.	.	.	.	.	-
COc1ccccc1C(=O)NCCCNC(=O)c1cccnc1	-	-	-	.	-	-
C/C=C\C(=O)Nc1cccc(C2=NOC3(C2)C[C@H](C(N)=O)N(C(=O)/C=C/CC)C3)c1 (stereo partly specified)	.	-	-	-	-	-
NC(=O)c1c(NC(=O)C2c3ccccc3Oc3ccccc32)sc2c1CCCCC2	-	50	-	-	-	-
CCOC(=O)CCCc1c[nH]c2ccccc12	-	-	-	-	-	-
CC(C)Cn1c(N)c(C(=O)COC(=O)CCNS(=O)(=O)c2ccccc2)c(=O)n(C)c1=O	.	-	-	.	-	-
CCN(C(=O)CCCCC(=O)N(CC)c1ccccc1)c1ccccc1	.	-	-	.	-	-
O=C(N/N=C/c1ccc([N+](=O)[O-])o1)c1cc(-c2ccc(-c3ccccc3)cc2)nc2ccccc12	-	67	-	-	-	-
COC(=O)c1cn(NC(=O)Cc2ccc(Cl)cc2)c(=O)c2ccccc12	-	-	-	-	-	-
Cn1c(SCC(=O)Nc2sccc2C#N)nnc1-c1ccccc1	-	49	.	-	-	-
CCc1cccc2c(C(=O)CN3C(=O)N(C)C4(CCCCC4)C3=O)c[nH]c12	.	.	.	.	.	-
N#Cc1cc2c(=O)n3ccccc3nc2n(Cc2cccnc2)c1=O	.	-	-	.	-	-
CCCN(Cc1nc2cc(Cl)ccc2c(=O)[nH]1)C(=O)c1ccc(S(=O)(=O)N2CCCC2)cc1	.	.	.	.	.	-
O=Cc1cnc(N2CCCCC2)s1	-	-	-	112	-	-
COc1cc([N+](=O)[O-])ccc1-c1ccc(/C=N/NC(=O)c2ccccc2O)o1	-	.	-	67	.	.
O=C(O)C(=O)/C(=C\c1ccsc1)c1ccc2ccccc2n1	-	-	-48	.	-	-
O=C(O)COc1ccc(/C=N/NC(=O)c2ccc(-c3csc(Nc4ccc(Cl)cc4)n3)cc2)cc1	-	.	-	92	.	.
Cc1ccc2cc(C#N)c(NCc3ccccc3)nc2c1	-	48	-	-	-	-
Fc1ccccc1C(c1nnnn1C1CCCC1)N1CCN(Cc2ccccc2)CC1 (stereo unspecified)	-	-	-	85	-	-
CC1=CC(=C(C#N)c2nc3ccccc3s2)C=C(C)N1c1ccc(F)cc1	-	-	-	180	-	-
O=C1c2ccccc2-c2ncnc3cccc1c23	-	.	.	.	.	.
COc1ccc(NC(=S)NNC(=O)Cn2nc([N+](=O)[O-])cc2C)cc1	-	-	-	-	-	-
CCCC1C2CN(C(C)C)CC=C2C(C#N)=C(N)C1(C#N)C#N (stereo unspecified)	-	-	-75	69	-	-
Cc1ccc(C(=O)C(NC(=O)c2ccco2)Nc2sc3c(c2C(N)=O)CCCC3)cc1 (stereo unspecified)	-	66	-	-	-	-
O=C(O)c1cc(S(=O)(=O)N2CC3CC3C2C(=O)O)c(Cl)cc1Cl (stereo unspecified)	-	-	-	.	-	-
O=C(CSc1nnc(-c2cccnc2)o1)Nc1ccccc1F	.	-	-	.	-	-
C/C(=N\Nc1ccc(S(=O)(=O)N2CCCCC2)cn1)c1cccc(Br)c1	.	.	.	.	.	-
Cc1[nH]c(=O)[nH]c(=O)c1S(=O)(=O)N1CCN(c2ccccc2F)CC1	-	-	-	61	-	-
C/C=C\C=C/C(=O)Nc1cccc(C2=NOC3(C2)C[C@@H](C(N)=O)N(C(=O)/C=C/CC)C3)c1 (stereo partly specified)	.	53	-	-	-	-
